Assay results taken from ChEMBL document CHEMBL1153878, “Hansch analysis of veratric acid derivatives as antimicrobial agents” (2009).
≈ marks a conversion by molar mass, not a printed value.

What was measured:
Assay type in all cases: functional
Staphylococcus aureus = experiment: Antibacterial activity against Staphylococcus aureus MTCC 1430 by serial dilution method; design: -logMIC: scale not given here; settings: for MIC: Staphylococcus aureus, MTCC 1430, read-out: MIC
In short: (§1)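 Tube serial dilution in 1 ml sterile double strength nutrient broth I.P., test range […] per ml. Inoculum: […] of a saline suspension at 10⁵ cfu/ml from a fresh 24-h culture, grown in double strength nutrient broth at 37 ± 1 °C. […] Exact MIC refined by further dilution of the stock.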

Bacillus subtilis = experiment: Antibacterial activity against Bacillus subtilis MTCC 2423 by serial dilution method; design: -logMIC: unit not given here; settings: for MIC: Bacillus subtilis, MTCC 2423, read-out: MIC; in short: as §1
Escherichia coli = experiment: Antibacterial activity against Escherichia coli MTCC 739 by serial dilution method; design: -logMIC: scale not given here; settings: for MIC: Escherichia coli, MTCC 739, read-out: MIC; in short: as §1
Candida albicans = experiment: Antifungal activity against Candida albicans MTCC 227 by serial dilution method; design: -logMIC: unit not given here; settings: for MIC: Candida albicans, MTCC 227, read-out: MIC
Aspergillus niger = experiment: Antifungal activity against Aspergillus niger MTCC 2425 by serial dilution method; design: -logMIC: scale not given here; settings: for MIC: Aspergillus niger, MTCC 2425, read-out: MIC

Compound | -logMIC (Staphylococcus aureus) | MIC (Staphylococcus aureus) [µg/mL] | -logMIC (Bacillus subtilis) | MIC (Bacillus subtilis) [µg/mL] | -logMIC (Escherichia coli) | MIC (Escherichia coli) [µg/mL] | -logMIC (Candida albicans) | MIC (Candida albicans) [µg/mL] | -logMIC (Aspergillus niger) | MIC (Aspergillus niger) [µg/mL]
COc1ccc(C(=O)OC(C)(C)C)cc1OC | 1.08 | 20 (≈ 83.9 µM) | 1.2 | 15 (≈ 63 µM) | 1.08 | 20 (≈ 83.9 µM) | 1.38 | 10 (≈ 42 µM) | 1.3 | 12 (≈ 50.4 µM)
CCNC(=O)c1ccc(OC)c(OC)c1 | 0.95 | 23.5 (≈ 112 µM) | 1.21 | 13 (≈ 62.1 µM) | 1.01 | 20 (≈ 95.6 µM) | 1.31 | 10 (≈ 47.8 µM) | 1.26 | 11.5 (≈ 55 µM)
CCCNC(=O)c1ccc(OC)c(OC)c1 | 1.08 | 19 (≈ 85.1 µM) | 1.23 | 13 (≈ 58.2 µM) | 1.08 | 19 (≈ 85.1 µM) | 1.25 | 12.5 (≈ 56 µM) | 1.28 | 12 (≈ 53.7 µM)
COc1ccc(C(=O)N2CCOCC2)cc1OC | 1.08 | 21 (≈ 83.6 µM) | 1.28 | 13 (≈ 51.7 µM) | 1.17 | 17 (≈ 67.7 µM) | 1.37 | 11 (≈ 43.8 µM) | 1.33 | 12 (≈ 47.8 µM)
CCCCCCCOC(=O)c1ccc(OC)c(OC)c1 | 1.25 | 16 (≈ 57.1 µM) | 1.35 | 12.5 (≈ 44.6 µM) | 1.3 | 14 (≈ 49.9 µM) | 1.25 | 16 (≈ 57.1 µM) | 1.37 | 12 (≈ 42.8 µM)
COc1ccc(C(=O)Oc2ccccc2)cc1OC | 1.15 | 18 (≈ 69.7 µM) | 1.27 | 14 (≈ 54.2 µM) | 1.21 | 16 (≈ 61.9 µM) | 1.3 | 12.5 (≈ 48.4 µM) | 1.34 | 11.5 (≈ 44.5 µM)
CNC(=O)c1ccc(OC)c(OC)c1 | 0.95 | 22 (≈ 113 µM) | 1.18 | 13 (≈ 66.6 µM) | 1.05 | 17 (≈ 87.1 µM) | 1.28 | 13 (≈ 66.6 µM) | 1.18 | 12.5 (≈ 64 µM)
COc1ccc(C(=O)OCCC(C)C)cc1OC | 1.1 | 20 (≈ 79.3 µM) | 1.31 | 12.5 (≈ 49.5 µM) | 1.2 | 16 (≈ 63.4 µM) | 1.2 | 16 (≈ 63.4 µM) | 1.3 | 12.5 (≈ 49.5 µM)
COc1ccc(C(=O)N2CCCCC2)cc1OC | 1.15 | 17.5 (≈ 70.2 µM) | 1.33 | 12 (≈ 48.1 µM) | 1.1 | 20 (≈ 80.2 µM) | 1.25 | 14 (≈ 56.2 µM) | 1.28 | 13 (≈ 52.1 µM)
COc1ccc(C(=O)OC(C)C)cc1OC | 1.01 | 22 (≈ 98.1 µM) | 1.2 | 14 (≈ 62.4 µM) | 1.2 | 14 (≈ 62.4 µM) | 1.35 | 10 (≈ 44.6 µM) | 1.25 | 12.5 (≈ 55.7 µM)
C=CCOC(=O)c1ccc(OC)c(OC)c1 | 1 | 22 (≈ 99 µM) | 1.25 | 12.5 (≈ 56.2 µM) | 1.1 | 18 (≈ 81 µM) | 1.1 | 18 (≈ 81 µM) | 1.2 | 14 (≈ 63 µM)
COc1ccc(C(=O)Nc2ccccc2)cc1OC | 1.05 | 23 (≈ 89.4 µM) | 1.25 | 14 (≈ 54.4 µM) | 1.04 | 23 (≈ 89.4 µM) | 1.2 | 16 (≈ 62.2 µM) | 1.29 | 13 (≈ 50.5 µM)
CCCCCOC(=O)c1ccc(OC)c(OC)c1 | 1.1 | 20 (≈ 79.3 µM) | 1.31 | 12.5 (≈ 49.5 µM) | 1.1 | 20 (≈ 79.3 µM) | 1.1 | 20 (≈ 79.3 µM) | 1.1 | 20 (≈ 79.3 µM)
COc1ccc(C(N)=O)cc1OC | 0.9 | 23 (≈ 127 µM) | 1.09 | 15 (≈ 82.8 µM) | 0.95 | 20 (≈ 110 µM) | 1.25 | 10 (≈ 55.2 µM) | 1.2 | 11 (≈ 60.7 µM)
O=C(O)c1cn(C2CC2)c2cc(N3CCNCC3)c(F)cc2c1=O [CIPROFLOXACIN] | 3.33 | – | 3.33 | – | 3.33 | – | – | – | – | –
OC(Cn1cncn1)(Cn1cncn1)c1ccc(F)cc1F [FLUCONAZOLE] | – | – | – | – | – | – | 2.64 | – | 2.64 | –
